Screening results deposited in PubChem BioAssay by several laboratories.
hERG protect: compounds protecting human hERG from proarrhythmic drug block | CHO-hERG, FluxOR thallium flux, dofetilide IC70 present | AID 1511 | 310,000 tested, 0.51% active | activation (rescue from dofetilide block), less the hit threshold, % at 10 µM;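 active means activation above the mean of controls blocked by dofetilide plus 5 SD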;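 further: thallium influx through hERG after potassium depolarization seen as dye fluorescence rise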
KCC2 mod: modulates chloride dependent transport by human KCC2. KCC2 cells, thallium flux FluoZin-2 fluorescence. 190,000 tested, 2.2% active. B-score of Tl+ flux slope (higher = more flux/activation; lower = inhibition) at 10 µM. Q9H2X9;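 active means thallium flux slope and its plate-corrected score both differing from the plate sample mean at a set confidence after two filtering rounds, in either direction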;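 further: slope of fluorescence scaled to starting intensity during 10 to 20 s after thallium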
Target sequence (Q9H2X9 whole entry, looked up): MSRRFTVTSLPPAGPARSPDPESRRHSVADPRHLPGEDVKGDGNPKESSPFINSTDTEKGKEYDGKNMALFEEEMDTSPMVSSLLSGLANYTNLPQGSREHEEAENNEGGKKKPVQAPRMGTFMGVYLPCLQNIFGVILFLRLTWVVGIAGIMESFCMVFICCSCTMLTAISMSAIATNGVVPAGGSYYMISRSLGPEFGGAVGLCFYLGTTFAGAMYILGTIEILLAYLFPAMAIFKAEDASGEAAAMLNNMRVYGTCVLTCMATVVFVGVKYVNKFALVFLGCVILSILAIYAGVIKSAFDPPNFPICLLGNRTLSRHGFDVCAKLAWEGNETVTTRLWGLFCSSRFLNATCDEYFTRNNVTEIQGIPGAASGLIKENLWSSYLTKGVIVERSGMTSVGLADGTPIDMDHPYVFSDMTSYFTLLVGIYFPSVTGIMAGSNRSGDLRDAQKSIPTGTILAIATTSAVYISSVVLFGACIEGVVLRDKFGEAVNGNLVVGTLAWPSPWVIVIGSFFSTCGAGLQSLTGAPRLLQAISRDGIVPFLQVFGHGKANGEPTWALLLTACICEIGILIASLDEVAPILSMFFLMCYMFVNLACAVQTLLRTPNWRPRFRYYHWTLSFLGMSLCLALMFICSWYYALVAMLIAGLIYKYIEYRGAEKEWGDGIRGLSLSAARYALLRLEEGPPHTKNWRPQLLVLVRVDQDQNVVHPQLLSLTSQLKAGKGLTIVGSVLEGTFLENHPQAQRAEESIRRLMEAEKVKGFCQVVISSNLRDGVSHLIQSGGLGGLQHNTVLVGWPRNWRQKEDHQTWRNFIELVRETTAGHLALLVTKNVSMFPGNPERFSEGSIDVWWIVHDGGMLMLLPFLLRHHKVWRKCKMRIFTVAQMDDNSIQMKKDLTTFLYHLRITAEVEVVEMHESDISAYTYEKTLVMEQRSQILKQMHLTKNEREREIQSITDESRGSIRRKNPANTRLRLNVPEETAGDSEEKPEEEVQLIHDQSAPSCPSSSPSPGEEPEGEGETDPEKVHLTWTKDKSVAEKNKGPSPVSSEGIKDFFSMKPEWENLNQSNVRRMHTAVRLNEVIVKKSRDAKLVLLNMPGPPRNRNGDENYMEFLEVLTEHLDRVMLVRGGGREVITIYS
AI-2 QS mod: Vibrio harveyi AI-2 quorum sensing modulation. activity change, % at 7.5 µM. 300,000 tested, 0.4% active. Vibrio harveyi JMH597 AI-2 luminescence/OD600 ratio, 9 h; stronger effect = lower value; strain lacks LuxN and CqsS sensors; 0 = neutral-control median; in the data active means activity change below about -75%, passing the limit was not always enough; inconclusive means no clear call, values can overlap the other calls;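 further: luminescence divided by OD600 gain over 9 h not by final OD600 alone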
KCNQ1 block: human KCNQ1 channel inhibition. CHO-K1 KCNQ1, FluxOR thallium flux fluorescence; stronger effect = higher value. B-score at 10 µM. AID 2642. 310,000 tested, 1.3% active. P51787;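 active means compounds whose thallium flux B-score, printed positive for inhibition, exceeds three library SD while starting fluorescence stays within three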;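 further: channel opened by potassium depolarization with thallium stimulus after 20 min compound exposure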
SUMO Mot1 rescue: blocks SUMOylation pathway, rescuing yeast Mot1-301 growth. S. cerevisiae Mot1-301 growth rescue, ATP luminescence, 38.5C; percent above DMSO median, 100 means doubled. AID 2716. 320,000 tested, 1% active. growth rescue, % at 18.8 µM;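 active means every valid replicate shows activation above 250% relative to neutral control wells; inactive means the rest, any valid replicate at or below 250%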
KCNQ1 pot: potentiates or activates the human KCNQ1 potassium channel; P51787; CHO-K1 KCNQ1, thallium flux FluxOR fluorescence; stronger effect = higher value; B-score at 10 µM; 310,000 tested, 0.35% active; AID 2648;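 active means fluorescence ratio B-score, a plate-corrected score, at least three library SD, with initial intensity B-score within 5 SD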
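Medium – assay buffer, equal DMSO in all wells · Material – CHO-K1 cell line with stable KCNQ1 potassium channel expression · Signal – kinetic FluxOR thallium fluorescence, 10-s 1-Hz baseline, 110-s post-stimulus read · Compound – single concentration per compound, DMSO matched to controls · Schedule – 37 °C overnight plating, 90-min dark dye load, 20-min compound pretreatment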
KCC2 sec1: confirmation of human KCC2 transport modulators. shares compounds with KCC2 mod. HEK293-KCC2, thallium flux, FluoZin2 fluorescence; stronger effect = higher value. normalised thallium flux (F/F0 slope) at 10 µM. 3,700 tested, 15% active. AID 1713;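 active means thallium flux slope above the same plate's solvent-only control mean plus 3 SD; inconclusive means the two replicate wells disagree; inactive means no significant difference from solvent-only control wells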
KCC2 bumet counter: bumetanide-insensitive thallium flux in KCC2 cells with ouabain, counter-screen. shares compounds with KCC2 mod. AID 1714. normalized thallium flux at 10 µM. 3,700 tested, 49% active. HEK293-KCC2 + bumetanide/ouabain, thallium flux FluoZin2; stronger effect = higher value;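 active means thallium entry rate above the same plate's blocked-transporter control wells by more than 3 SD; inconclusive means the two repeat wells disagree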;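 further: raw slope of fluorescence over initial fluorescence between 10 and 20 s after thallium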
KCC2 secondary2: KCC2 (human) modulation, second secondary assay | shares compounds with KCC2 mod | HEK293-KCC2, thallium flux FluoZin2 fluorescence; actives lie on both sides; F/F0 rise rate, 10–20 s post-thallium | normalized thallium flux at 10 µM | 3,700 tested, 23% active;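 active means thallium flux slope more than 3 SD above or below the plate's solvent-only control mean, mostly below; inconclusive means the two repeat wells disagreed; inactive means no significant shift from solvent-only controls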
HEK counter1: counter-screen for KCC2 modulators: effect in parental HEK293 cells. shares compounds with KCC2 mod. thallium flux FluoZin2, ouabain; baseline-ratio fluorescence slope, 10–20 s after thallium. thallium flux rate (normalised fluorescence) at 10 µM. 3,700 tested, 46% active. AID 1716;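 active means thallium flux rate significantly above the same plate's solvent-only control wells, beyond their mean plus 3 SD; inconclusive means the two replicate wells gave conflicting results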
KCC2 retest ouab: modulates human KCC2 on retest with ouabain. shares compounds with KCC2 mod. HEK293-KCC2, thallium flux FluoZin2 fluorescence; bidirectional: low = inhibitor, high = activator. raw Tl+ flux slope (below DMSO = inhibition, above = activation) at 10 µM. 3,700 tested, 48% active;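 active means thallium flux slope beyond 3 SD from same-plate DMSO control mean in most replicates, usually higher, sometimes lower; inconclusive means repeat tests gave conflicting results; inactive means no significant difference from controls in most replicates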;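 further: slope of initial-normalized fluorescence between seconds 10 and 20 after thallium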
HEK counter2: counter-screen for KCC2 modulators: effect in parental HEK293 cells | AID 1718 | thallium flux FluoZin-2 fluorescence slope | 3,700 tested, 33% active | shares compounds with KCC2 mod | thallium flux slope at 10 µM;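 active means thallium flux slope above the same plate's solvent-control mean plus 3 SD in both duplicate wells; inconclusive means duplicate wells that disagreed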;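 further: run without ouabain in cells lacking the KCC2 cotransporter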
JMH597 growth rt: retest Vibrio harveyi JMH597 growth inhibition; OD600 absorbance, 9 h; lacks LuxN and CqsS sensors; growth inhibition, % at 7.5 µM; shares compounds with AI-2 QS mod; AID 2726; 750 tested, 1% active;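 active means every replicate shows growth inhibition above 50%; inconclusive means at least half, but not all, replicates pass that cutoff; inactive means fewer than half of replicates pass it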
BB721 const-QS lum: retest counter-screen: lowers luminescence of constitutive-QS Vibrio harveyi BB721; shares compounds with AI-2 QS mod; 9 h; inhibition, % at 7.5 µM; 750 tested, 95% active;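 active means inhibition above about 80% in every replicate, not just on average, limit read from the data; inconclusive means at least half of replicates past the limit, but not all; inactive means fewer than half of replicates past the limit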
BB721 growth: retest: inhibitors of Vibrio harveyi BB721 growth; 750 tested, 3% active; OD600 absorbance, 9 h; shares compounds with AI-2 QS mod; growth inhibition, % at 7.5 µM;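 active means every replicate shows growth inhibition above 50%; inconclusive means at least half but not all replicates above 50% inhibition; inactive means under half of replicates above 50% inhibition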
JMH597 AI-2 mod: Vibrio harveyi AI-2 signaling luminescence modulation – JMH597 strain, confirmation | shares compounds with AI-2 QS mod | 750 tested, 97% active | Vibrio harveyi JMH597 AI-2 quorum sensing luminescence, 9 h; luxN and CqsS knockout, AI-2 only | inhibition, % at 7.5 µM;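 active means every replicate shows more than 75% inhibition of signal versus neutral control wells; inconclusive means half to three quarters of replicates exceed 75% inhibition; inactive means fewer than half of replicates exceed 75% inhibition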
KCNQ1 inh valid: human KCNQ1 channel inhibition, validation assay. 1,600 tested, 93% active. inhibition, % at 10 µM. KCNQ1 cell line, FluxOR thallium flux fluorescence. shares compounds with KCNQ1 block. AID 588353;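 active means primary screen active, with duplicate mean exceeding buffer control mean plus 3 SD of buffer wells, cut at about 28% in these data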
CHO Tl flux: activity in parental CHO cells lacking KCNQ1 | shares compounds with KCNQ1 block | parental CHO-K1, FluxOR thallium flux fluorescence ratio; stronger effect = lower value; zero means no signal rise above baseline | fluorescence ratio (Tl flux) at 10 µM | 1,600 tested, 21% active | AID 588366;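 active means mean of duplicate thallium-flux fluorescence ratios in parental host cells more than 5 SD below the buffer control mean, cut at about 0.38 in these data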;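 further: ratio is peak minus minimum fluorescence divided by baseline fluorescence; actives read low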
KCNQ2 spec: KCNQ1 inhibitor that also blocks rat KCNQ2 channel; inhibition, % at 10 µM; 1,600 tested, 71% active; shares compounds with KCNQ1 block; KCNQ2 cells, FluxOR thallium flux fluorescence;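 active means mean percent inhibition of the KCNQ2 thallium signal more than 5 SD above the buffer-only control wells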;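 further: KCNQ2 expressed in CHO cells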
KCNQ1-KCNE1 inh: human KCNQ1/KCNE1 inhibition in KCNQ1 specificity screen; AID 652147; inhibition, % at 10 µM; shares compounds with KCNQ1 block; 1,600 tested, 77% active; KCNQ1/KCNE1 cells, FluxOR thallium flux fluorescence;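 active means mean percent inhibition of duplicate wells above the buffer-only control mean plus 3 SD of those controls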
Each line names hits and unclear results; the compound was inactive in the other large screens (follow-up assays come after a bar, where shown). A selection: hits, their analogues and other compounds. The true share with any hit is near 4.2%.

Cc1cccc(NC(=S)N=Nc2c(O)n(CN3CCOCC3)c3ccccc23)c1C	KCC2 mod 5.3 | KCC2 sec1 0.024 | KCC2 bumet counter 0.021 | KCC2 secondary2 inactive | HEK counter1 0.012 | KCC2 retest ouab 0.026 | HEK counter2 0.012
COc1ccc(C(=O)On2c(-c3ccc(Br)cc3)nc3ccccc3c2=O)cc1	KCC2 mod 5.8, KCNQ1 pot 10 (no result: SUMO Mot1 rescue) | KCC2 sec1 inactive | KCC2 bumet counter inconclusive | KCC2 secondary2 0.0388 | HEK counter1 0.0118 | KCC2 retest ouab inconclusive | HEK counter2 0.0219
NC(=O)c1sc(-c2ccsc2)cc1NS(=O)(=O)c1ccc(C(F)(F)F)cc1	KCC2 mod -5.39 | KCC2 sec1 inactive | KCC2 bumet counter inactive | KCC2 secondary2 inactive | HEK counter1 inactive | KCC2 retest ouab 0.0118 | HEK counter2 inactive
O=C(c1ccc2c3n(nc2c1)-c1ccccc1CO3)N1CCCCC1	KCC2 mod -2.5, AI-2 QS mod -84 | KCC2 sec1 inactive | KCC2 bumet counter inconclusive | KCC2 secondary2 inactive | HEK counter1 inactive | KCC2 retest ouab inactive | HEK counter2 inactive | JMH597 growth rt inactive | BB721 const-QS lum 89 | BB721 growth inactive | JMH597 AI-2 mod 95
COc1cccc(C(C(=O)NCC2CCCO2)N(C(=O)Cn2nnc3ccccc32)c2ccc(NC(C)=O)cc2)c1 (stereo not given)	none (no result: KCC2 mod)
Cc1cc(C)n(-c2nc(SCCN(C)C)c3c4c(sc3n2)CCCC4)n1	KCC2 mod 6.2, KCNQ1 block 14 | KCC2 sec1 inactive | KCC2 bumet counter 0.02 | KCC2 secondary2 inactive | HEK counter1 0.014 | KCC2 retest ouab 0.025 | HEK counter2 0.016 | KCNQ1 inh valid 88 | CHO Tl flux inactive | KCNQ2 spec 109% | KCNQ1-KCNE1 inh 112%
O=C(c1cc(COc2c(F)cccc2F)on1)N1CCc2ccccc2C1	KCC2 mod -4.4, AI-2 QS mod inconclusive | KCC2 sec1 inactive | KCC2 bumet counter inactive | KCC2 secondary2 inactive | HEK counter1 inactive | KCC2 retest ouab 0.015 | HEK counter2 inactive | JMH597 growth rt inactive | BB721 const-QS lum 87 | BB721 growth inactive | JMH597 AI-2 mod 91
CC(=O)c1c(C)cc(C)c(CSc2nnc(-c3ccco3)o2)c1C	KCC2 mod 6, AI-2 QS mod -81 | KCC2 sec1 inactive | KCC2 bumet counter inactive | KCC2 secondary2 inconclusive | HEK counter1 inconclusive | KCC2 retest ouab inactive | HEK counter2 inactive | JMH597 growth rt inactive | BB721 const-QS lum 89 | BB721 growth inactive | JMH597 AI-2 mod 91
Cc1cc(C)n2nc(C(=O)Nc3cccc(S(=O)(=O)N(C)c4ccccc4)c3)nc2n1	none
NC(=O)C(c1ccc(Sc2ccccc2)nn1)c1ccc(Cl)cc1Cl (stereo not given)	KCC2 mod 4 (no result: SUMO Mot1 rescue) | KCC2 sec1 inactive | KCC2 bumet counter inactive | KCC2 secondary2 inactive | HEK counter1 inactive | KCC2 retest ouab inactive | HEK counter2 inactive
C/C(=N\NC(=O)c1cc(-c2cccs2)nc2ccccc12)c1ccccn1	KCC2 mod 16.8 | KCC2 sec1 0.0149 | KCC2 bumet counter 0.0436 | KCC2 secondary2 inactive | HEK counter1 0.0604 | KCC2 retest ouab 0.0446 | HEK counter2 inconclusive
CC(C)NC(=S)N=Nc1c(O)[nH]c2ccc(C(C)C)cc12	KCC2 mod 4.1 | KCC2 sec1 inactive | KCC2 bumet counter 0.013 | KCC2 secondary2 inactive | HEK counter1 0.015 | KCC2 retest ouab inconclusive | HEK counter2 0.014
Cn1ncc(Cl)c1C(=O)N1CCN(S(=O)(=O)c2ccc(Cl)s2)CC1	none (no result: KCC2 mod)
CCOC(=O)N1CCN(C(=O)c2nc3ccccc3s2)CC1	none
CCOc1ccc2nc(SCC(=O)NCc3ccc(S(N)(=O)=O)cc3)[nH]c2c1	none (no result: KCC2 mod)
